Assay outcomes: PubChem BioAssay, Johns Hopkins Ion Channel Center
KCNK3 inh: human KCNK3 channel inhibition, primary screen. O14649. CHO-KCNK3 thallium flux, FluxOR fluorescence; stronger effect = lower value. B-score at 10 µM. hit rate 0.84% among 340,000. AID 602410;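 active means B-score under library mean minus 4 SD, starting fluorescence ratio at most library mean plus 5 SD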;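 further: more negative B-score means stronger inhibition of thallium flux through KCNK3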
Target sequence (O14649 whole entry, looked up): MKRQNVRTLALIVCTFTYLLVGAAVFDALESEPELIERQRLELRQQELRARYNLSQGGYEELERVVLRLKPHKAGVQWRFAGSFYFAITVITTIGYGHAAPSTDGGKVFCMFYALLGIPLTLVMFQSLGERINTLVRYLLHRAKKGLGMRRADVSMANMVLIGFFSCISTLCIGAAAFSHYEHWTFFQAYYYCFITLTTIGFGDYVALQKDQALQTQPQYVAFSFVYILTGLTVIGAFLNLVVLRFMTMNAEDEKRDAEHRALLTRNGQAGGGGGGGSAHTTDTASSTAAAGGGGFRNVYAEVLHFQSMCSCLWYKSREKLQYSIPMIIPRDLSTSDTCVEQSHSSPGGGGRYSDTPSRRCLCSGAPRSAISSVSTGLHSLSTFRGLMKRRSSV
KCNK9 block: human KCNK9 channel inhibition; Q9NPC2; HEK293 KCNK9, FluxOR thallium flux fluorescence; stronger effect = lower value; B-score at 10 µM; hit rate 1.2% among 310,000; AID 488922;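 active means ratio B-score over 3 SD below the library mean, with starting fluorescence within 5 SD of its mean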;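 further: negative B-score means less thallium flux so channel inhibition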
KCNQ1 inh: human KCNQ1 channel inhibition. P51787. CHO-K1 KCNQ1, FluxOR thallium flux fluorescence; stronger effect = higher value. B-score at 10 µM. hit rate 1.3% among 310,000;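 active means compounds whose thallium flux B-score, printed positive for inhibition, exceeds three library SD while starting fluorescence stays within three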;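 further: channel opened by potassium depolarization with thallium stimulus after 20 min compound exposure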
hERG rescue: hERG (human) protection from proarrhythmic block | Q12809 | CHO-hERG, FluxOR thallium flux, dofetilide IC70 present | activation (rescue from dofetilide block), less the hit threshold, % at 10 µM | hit rate 0.51% among 310,000;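 active means activation above the mean of controls blocked by dofetilide plus 5 SD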;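 further: thallium influx through hERG after potassium depolarization seen as dye fluorescence rise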
KCNQ1 pot: human KCNQ1 channel potentiation or activation | P51787 | CHO-K1 KCNQ1, thallium flux FluxOR fluorescence; stronger effect = higher value | B-score at 10 µM | hit rate 0.35% among 310,000 | AID 2648;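 active means fluorescence ratio B-score, a plate-corrected score, at least three library SD, with initial intensity B-score within 5 SD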
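Doses: Single concentration per compound, DMSO matched to controls | Test system: KCNQ1-transfected CHO-K1 cells | Timing: 90 min dye loading and 20 min compound exposure, both at room temperature | Measured by: Kinetic FluxOR thallium fluorescence, 10-s 1-Hz baseline, 110-s post-stimulus read | Medium: Assay buffer with matched DMSO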
KCNQ1 inh valid: human KCNQ1 channel inhibition, validation assay; shares compounds with KCNQ1 inh; KCNQ1 cell line, FluxOR thallium flux fluorescence; inhibition, % at 10 µM; hit rate 93% among 1,600;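 active means primary screen active, with duplicate mean exceeding buffer control mean plus 3 SD of buffer wells, cut at about 28% in these data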;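 further: 0% = buffer control ratio and 100% = XE991 inhibitor control ratio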
CHO KCNQ1 ctr: counter-screen for KCNQ1 inhibitors: effect in parental CHO cells | shares compounds with KCNQ1 inh | parental CHO-K1, FluxOR thallium flux fluorescence ratio; stronger effect = lower value; zero means no signal rise above baseline | fluorescence ratio (Tl flux) at 10 µM | hit rate 21% among 1,600 | AID 588366;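 active means mean of duplicate thallium-flux fluorescence ratios in parental host cells more than 5 SD below the buffer control mean, cut at about 0.38 in these data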;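 further: ratio is peak minus minimum fluorescence divided by baseline fluorescence; actives read low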
KCNQ1 ephys val: confirmation of human KCNQ1 potassium channel inhibitors by electrophysiology. shares compounds with KCNQ1 inh. AID 624120. calls only at 10 µM. KCNQ1-CHO cells, automated patch clamp current. hit rate 20% among 490;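 active means KCNQ1 current drop exceeding 3 SD of negative control wells, seen in both duplicate runs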;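 further: steady state current during a 2 s step from -80 to +40 mV; negative values mean current inhibition and positive values mean potentiation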
KCNQ2 spec: KCNQ1 inhibitor that also blocks rat KCNQ2 channel; hit rate 71% among 1,600; KCNQ2 cells, FluxOR thallium flux fluorescence; shares compounds with KCNQ1 inh; inhibition, % at 10 µM;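 active means mean percent inhibition of the KCNQ2 thallium signal more than 5 SD above the buffer-only control wells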;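 further: KCNQ2 expressed in CHO cells; 0% = buffer control wells and 100% = XE-991 inhibitor control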
KCNQ1 KCNE1 spec: human KCNQ1/KCNE1 inhibition in KCNQ1 specificity screen; shares compounds with KCNQ1 inh; KCNQ1/KCNE1 cells, FluxOR thallium flux fluorescence; inhibition, % at 10 µM; hit rate 77% among 1,600;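 active means mean percent inhibition of duplicate wells above the buffer-only control mean plus 3 SD of those controls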;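 further: 0% = buffer only wells and 100% = XE-991 inhibitor control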
The depositor's hits bear a star; i = inactive; nt = not tested or not shown; + = active, no number. This is a sample that favours compounds with a hit; in the whole collection about 3.1% have one here.

SMILES	KCNK3 inh	KCNK9 block	KCNQ1 inh	hERG rescue	KCNQ1 pot	KCNQ1 inh valid	CHO KCNQ1 ctr	KCNQ2 spec	KCNQ1 KCNE1 spec	others
CCOc1ncccc1C(=O)OCC(=O)NC(=O)NC(C)C	i	i	8*	-12	i	0	0.51	i	i
CCOC(=O)C(CC(=O)O)=C(c1ccccc1)c1ccccc1	i	i	i	-11	i	nt	nt	nt	nt
CC(C)(C)CN1CCN(Cc2nc(-c3ccc(F)cc3)cs2)CC1CCO (configuration not stated)	i	i	6*	-9	i	70*	0.48	74%*	64%*
Cc1ccc(-c2nc(CNC(=O)c3ccco3)cs2)cc1	i	i	i	-10	i	nt	nt	nt	nt
NS(=O)(=O)c1ccc(CCNC(=O)C(=O)NCC2OCCN2S(=O)(=O)c2ccc(Cl)cc2)cc1 (configuration not stated)	i	i	i	-10	i	nt	nt	nt	nt
CC1CCC(=C(C#N)C(=O)Nc2cccc(Cl)c2)CC1 (configuration not stated)	i	i	15*	-7	i	96*	0.42	94%*	82%*	KCNQ1 ephys val=+
COc1ccc(-c2cc(-c3ccccc3)nc(Cl)n2)cc1OC	i	i	8*	-6	i	131*	0.45	128%*	166%*	KCNQ1 ephys val=i
COc1ccc(C(=O)Nc2c(N)nc(SCC(=O)NCC3CCCO3)[nH]c2=O)cc1 (configuration not stated)	i	i	i	-5	i	nt	nt	nt	nt
CCCN(CC(=O)Nc1ccccc1C)C(=O)c1ccc(N2CCCCC2)c([N+](=O)[O-])c1	i	i	i	-13	i	nt	nt	nt	nt
COc1ccc(N(CC(=O)NC2CC3CCC2C3)S(=O)(=O)c2ccccc2)cc1Cl (configuration not stated)	i	i	7*	-1	i	114*	0.42	i	126%*	KCNQ1 ephys val=+
CN(Cc1ccc(F)cc1)C(=O)c1cc(COc2ccc(F)cc2F)on1	i	i	i	4	i	nt	nt	nt	nt
COc1ccc(NCc2nc3ccccc3n2C)cc1	i	i	i	-1	i	nt	nt	nt	nt
Cc1ccc(NC(=O)C2CCN(S(=O)(=O)c3ccc4c(c3)NC(=O)C(C)S4)CC2)cc1Cl (configuration not stated)	i	i	17*	-13	i	126*	0.41	92%*	107%*	KCNQ1 ephys val=i
Cc1ccc(C(c2cc(Br)ccc2O)N2CCSCC2)cc1 (configuration not stated)	i	i	7*	-7	i	122*	0.42	107%*	136%*
O=C(Nc1ccccc1N1CCCC1)c1cccc(Cl)c1Cl	i	i	i	-3	i	nt	nt	nt	nt
CCOc1ccc(C(=O)NCc2ccc3c(c2)OCO3)cc1OCC	i	i	i	-1	i	nt	nt	nt	nt
COc1cccc(O)c1CN1CCCC(C(=O)c2cccc(C(F)(F)F)c2)C1 (configuration not stated)	i	i	i	-29	i	nt	nt	nt	nt
CC(=O)c1c(C)n(CC(=O)NCc2ccco2)c2ccccc12	i	i	10*	-14	i	33*	0.54	i	50%*
Cc1ccc(C(C)C)cc1OCCn1cncn1	i	i	i	1	i	nt	nt	nt	nt
CC(NC(=O)COC(=O)c1cccc(S(=O)(=O)N2CCCC2)c1)c1ccccc1 (configuration not stated)	i	nt	nt	nt	nt	nt	nt	nt	nt
CCOc1ccc(NC(=S)Nc2ccc(OC(F)(F)F)cc2)cc1	i	i	7*	-3	i	0	0.55	i	i
CCC(C)NC(=O)CCc1c(C)nc2nc(-c3cc(OC)cc(OC)c3)nn2c1C (configuration not stated)	i	i	8*	-11	i	+	0.51	i	i	KCNQ1 ephys val=i
COCCCN(C(=O)C1CCC1)c1c(N)n(Cc2ccccc2)c(=O)[nH]c1=O	i	nt	nt	nt	nt	nt	nt	nt	nt
Cc1cc(C)cc(NS(=O)(=O)c2ccc3c(c2)C(C)(C)C(=O)N3C)c1	i	i	i	-8	i	nt	nt	nt	nt
CC(=O)c1cccc(NC(=O)N2CCCC2C(=O)NCc2ccc3c(c2)OCO3)c1 (configuration not stated)	i	i	7*	-7	i	0	0.48	i	i
SMILES	KCNK3 inh	KCNK9 block	KCNQ1 inh	hERG rescue	KCNQ1 pot	KCNQ1 inh valid	CHO KCNQ1 ctr	KCNQ2 spec	KCNQ1 KCNE1 spec	others
OCCN1CCN(C(=S)NC2CCCC2)CC1	i	i	10*	-12	i	83*	0.52	i	110%*
S=C(Nc1ccc(Cl)c(Cl)c1)NC1CCCCC1	i	i	6*	-14	i	69*	0.53	i	i
CCCCOc1cccc(C2C(C(=O)c3ccc(C)o3)=C(O)C(=O)N2c2nnc(C)s2)c1 (configuration not stated)	i	i	9*	-12	i	146*	0.34*	105%*	i
CN(CC(=O)Nc1cccc(F)c1)C(=O)c1cn(-c2ccccc2)nc1-c1ccccc1	i	i	8*	-19	i	74*	0.42	74%*	93%*
CC(C)c1ccc(N(C(=O)c2csnn2)C(C(=O)NC2CCCC2)c2cccnc2)cc1 (configuration not stated)	i	i	i	-2	i	nt	nt	nt	nt
Cc1cc(S(=O)(=O)NCCC2=CCCCC2)ccc1Br	i	i	7*	-11	i	0	0.45	68%*	82%*
CCN1CCN(C(=S)NC(=O)c2cccs2)CC1	i	i	i	-8	i	nt	nt	nt	nt
COc1cc(/C=C2/C(=N)N3OC(C)=CC3=NC2=O)ccc1OCCOc1ccc(C)cc1	i	i	i	-8	i	nt	nt	nt	nt
O=C(Nc1cccc(Cl)c1)N(CCCN1CCOCC1)Cc1ccccc1F	i	i	11*	-13	i	78*	0.51	106%*	71%*
CCOC(=O)c1sc2nc(CC(=O)OC)nc(NCCN3CCOCC3)c2c1C	i	i	i	-7	i	nt	nt	nt	nt
O=c1c2c(nc3n1CCCCC3)-c1ccccc1CC21CCCCC1	i	i	7*	-6	i	104*	0.48	106%*	88%*	KCNQ1 ephys val=i
C=CCNc1nc2ccccc2nc1NS(=O)(=O)c1ccc(Cl)cc1	i	i	6*	-5	i	50*	0.44	64%*	i
